What is called pIC50 is the negative decadic logarithm of the IC50, by convention in mol/L. As a reminder, the fraction unbound is the share of the substance not bound to proteins or other matrix. The bioavailability is dose-corrected exposure relative to a reference, in per cent.

The results in this text go back to ChEMBL document CHEMBL3580617, “Discovery of Benzimidazole CYP11B2 Inhibitors with in Vivo Activity in Rhesus Monkeys” (ACS Med Chem Lett, 2015).

In data set [1] the target is T1, Cytochrome P450 11B2, mitochondrial (Homo sapiens, UniProt P19099).
T1 sequence (P19099 whole entry): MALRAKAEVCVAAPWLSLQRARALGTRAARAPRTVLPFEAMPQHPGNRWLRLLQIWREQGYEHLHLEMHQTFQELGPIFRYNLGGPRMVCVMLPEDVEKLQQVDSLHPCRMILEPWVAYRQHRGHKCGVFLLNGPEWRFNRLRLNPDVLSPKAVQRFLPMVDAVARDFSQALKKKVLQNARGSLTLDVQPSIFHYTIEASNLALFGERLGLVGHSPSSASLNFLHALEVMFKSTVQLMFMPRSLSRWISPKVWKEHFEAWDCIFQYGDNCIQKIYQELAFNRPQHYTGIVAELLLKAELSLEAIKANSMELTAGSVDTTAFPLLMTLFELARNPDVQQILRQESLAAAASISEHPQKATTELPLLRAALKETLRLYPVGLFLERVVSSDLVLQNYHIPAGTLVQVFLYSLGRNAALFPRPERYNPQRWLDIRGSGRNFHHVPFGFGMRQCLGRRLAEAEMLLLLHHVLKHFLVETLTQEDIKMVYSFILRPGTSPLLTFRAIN
In words: Inhibition of human CYP11B2 expressed in V79 cells incubated for 1 hr before 11-deoxycorticosterone substrate addition by HTRF-based assay. Format: cell-based. In short, it runs like this:
(§1)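 Human CYP11B2 and CYP11B1 inhibition was tested in cell-based assays. Selectivity was taken as the hCYP11B1 IC50 divided by the hCYP11B2 IC50.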
(In general: Time-resolved FRET reads energy transfer from a long-lived donor to a nearby acceptor.)

Data set [2] addresses T2, Cytochrome P450 11B1, mitochondrial (Homo sapiens, UniProt P15538).
T2 sequence (P15538 whole entry): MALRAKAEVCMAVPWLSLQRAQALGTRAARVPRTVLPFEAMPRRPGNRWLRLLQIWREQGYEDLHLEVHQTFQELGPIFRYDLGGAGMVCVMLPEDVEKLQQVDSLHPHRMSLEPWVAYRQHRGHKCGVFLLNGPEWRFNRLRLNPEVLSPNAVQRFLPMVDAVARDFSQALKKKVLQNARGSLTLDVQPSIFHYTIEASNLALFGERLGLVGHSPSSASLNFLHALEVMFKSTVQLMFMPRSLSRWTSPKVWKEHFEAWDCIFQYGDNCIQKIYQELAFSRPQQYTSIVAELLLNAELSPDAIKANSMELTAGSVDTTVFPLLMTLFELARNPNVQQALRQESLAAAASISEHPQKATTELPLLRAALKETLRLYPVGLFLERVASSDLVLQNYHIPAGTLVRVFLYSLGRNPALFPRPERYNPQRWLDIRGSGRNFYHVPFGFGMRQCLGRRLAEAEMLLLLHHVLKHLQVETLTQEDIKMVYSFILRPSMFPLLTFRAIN
In words: Inhibition of human CYP11B1 expressed in V79 cells incubated for 1 hr before 11-deoxycortisol substrate addition by HTRF-based assay. In kind it is cell-based. In short, it runs like this: as §1

The species entered for data set [3] is Homo sapiens. Nature of the data set: Selectivity index, ratio of IC50 for human CYP11B1 to IC50 for human CYP11B2. In short, it runs like this:
as §1

The nature of data set [4]: Fraction unbound in rat plasma at […] incubated for 4 hrs by equilibrium dialysis and LC/MS method. Format: ADME, cell-free. In general terms: In equilibrium dialysis free small molecules cross a membrane that holds back macromolecules.
Data set [5] in a line: Intrinsic clearance in rat liver microsomes at […] incubated for 10 mins before NADPH addition by LC/MS method. Format: ADME. Particulars: read-out: CLH.
A short description of data set [6]: Oral bioavailability in Sprague-Dawley rat at 2 mg/kg by LC-MS/MS method. To be noted: in vivo. In kind it is ADME, organism-based. In short, it runs like this:
(§2)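 In the rat pharmacokinetic study, AUC was normalized for dose (μM·h·kg/mg), plasma clearance was expressed in mL/min/kg, and oral bioavailability was calculated.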

Data set [7] concerns Rattus norvegicus. In words: Dose normalized AUC in Sprague-Dawley rat at 2 mg/kg, po or 1 mg/kg, iv by LC-MS/MS method. Format: ADME, organism-based. To be noted: in vivo. In short, it runs like this:
as §2

The nature of data set [8]: Plasma clearance in Sprague-Dawley rat at 2 mg/kg, po or 1 mg/kg, iv by LC-MS/MS method. Format: ADME, organism-based. In short, it runs like this: as §2
The subject of data set [9] is V79. In words: Inhibition of rhesus monkey CYP11B2 expressed in V79 cells incubated for 1 hr before 11-deoxycorticosterone substrate addition by HTRF-based assay. In kind it is cell-based. To be noted: Macaca mulatta.
The target in data set [10] is T3, Cytochrome P450 11B2, mitochondrial (Rattus norvegicus, UniProt P30099).
T3 sequence (P30099 whole entry): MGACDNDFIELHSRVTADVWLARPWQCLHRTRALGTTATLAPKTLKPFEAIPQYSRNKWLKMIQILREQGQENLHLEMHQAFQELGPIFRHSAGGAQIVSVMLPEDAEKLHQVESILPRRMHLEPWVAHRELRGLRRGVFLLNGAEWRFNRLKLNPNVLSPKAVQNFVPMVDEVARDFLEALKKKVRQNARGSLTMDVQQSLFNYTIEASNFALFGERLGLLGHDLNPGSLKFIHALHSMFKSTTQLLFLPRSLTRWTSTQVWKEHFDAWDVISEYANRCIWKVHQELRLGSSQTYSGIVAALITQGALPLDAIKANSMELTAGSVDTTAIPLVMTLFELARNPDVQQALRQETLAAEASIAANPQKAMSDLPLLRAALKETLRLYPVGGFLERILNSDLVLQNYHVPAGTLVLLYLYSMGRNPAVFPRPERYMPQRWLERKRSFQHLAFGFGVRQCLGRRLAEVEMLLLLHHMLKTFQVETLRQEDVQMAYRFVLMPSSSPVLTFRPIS
Nature of the data set: Inhibition of rat CYP11B2 expressed in V79 cells incubated for 1 hr before 11-deoxycorticosterone substrate addition by HTRF-based assay. Format: cell-based. To be noted: v79, 1 h.

SMILES strings stand for the structures. pIC50: −log10 of the molar value. Active and inactive are the calls of the source. No cut-off for these calls is given here.

In the case of `N#Cc1cc2c(cc1F)nc(-c1cccnc1)n2C1CC1`, the pIC50 in data set [1] was 9.22; in [2], 6.93. For the same compound, the Ratio IC50 in [3] stood at 195.
On the same counts, the results for `Fc1cccc2c1nc(-c1cccnc1)n2C1CC1` are 6.66, under 5.08 and over 38.
As to `COc1ccc2nc(-c3cccnc3)n(C3CC3)c2c1`, the pIC50 in data set [1] is 7.62; in [2] it was 5.70. Besides, the Ratio IC50 in [3] was 83.
As to `Fc1ccc2nc(-c3cccnc3)n(C3CCC3)c2c1`, the pIC50 in [1] was under 5.30; in [2], under 5.00.
As to `CC(C)(C)n1c(-c2cccnc2)nc2ccc(F)cc21`, the results for the pIC50 in [1] and in data set [2] were under 5.30 and under 5.00, respectively.
In the case of `CC(C)n1c(-c2cccnc2)nc2ccc(F)cc21`, the pIC50 in [1] is 6.86; in data set [2] it was 5.41. Further, in data set [3], the Ratio IC50 came out at 28.
Regarding `Cn1c(-c2cccnc2)nc2ccc(F)cc21`, the pIC50 was 7.92 in data set [1] and 6.17 in data set [2]. Moreover, the Ratio IC50 in [3] is 56. The compound also registered a fraction unbound at 4 h in data set [4] of 0.25. Moreover, the CLint scaled in data set [5] was 30 mL/min/kg. In data set [6], this compound returned a bioavailability of 37%. Moreover, the AUC/dose in [7] is 0.56 µM·kg·h/mg. The compound further yielded a clearance in [8] of 59 mL/min/kg.
With `Fc1cc2nc(-c3cccnc3)n(C3CC3)c2cc1Cl`, the pIC50 in data set [1] was 9.40; in data set [2], 6.48. The Ratio IC50 in [3] turned out to be 835.
In the same order, the values of `Cc1ccncc1-c1nc2cc(F)c(F)cc2n1C1CC1` are 7.99, 6.14 and 71.
In the same order, the values of `N#Cc1cncc(-c2nc3cc(F)c(F)cc3n2C2CC2)c1` are 7.65, 5.81 and 70.
As to `Fc1cncc(-c2nc3cc(F)c(Cl)cc3n2C2CC2)c1`, the pIC50 in data set [1] is 9.10; in data set [2] it was 6.60. Also, the Ratio IC50 in data set [3] was determined as 296.
On to `Fc1ccc2nc(-c3cccnc3)n(CC(F)(F)F)c2c1`, for which the results for the pIC50 in data set [1] and in data set [2] were 6.25 and under 5.08, respectively. Also, in data set [3], the Ratio IC50 is over 15.
For the compound `FC(F)(F)c1ccc2c(c1)nc(-c1cccnc1)n2C1CC1` [MSD-CYP11B2-Negative-control], the pIC50 in data set [1] and in [2] was under 5.00 throughout.
`FC(F)(F)c1ccc2nc(-c3cccnc3)n(C3CC3)c2c1`: the pIC50 in data set [1] is 6.60; in data set [2] it was 5.74. The Ratio IC50 in data set [3] was determined as 7.
In the case of `Fc1ccc2nc(-c3cccnc3)n(Cc3ccccc3)c2c1`, the pIC50 in data set [1] was 6.22; in data set [2] it was under 5.08. In data set [3], the Ratio IC50 was over 14.
For the compound `c1cncc(-c2nc3ccccc3n2C2CC2)c1`, the values for the pIC50 in data set [1] and in [2] were 7.31 and under 5.08, respectively. Besides, the Ratio IC50 in data set [3] was over 170.
On the same counts, the results for `Fc1ccc2nc(-c3cccnc3)[nH]c2c1` are under 5.00, 5.70 and under 1.
For the compound `CS(=O)(=O)c1ccc2c(c1)nc(-c1cccnc1)n2C1CC1`, the figures for the pIC50 in data set [1] and in [2] were under 6.00 and under 5.00, respectively.
`COc1ccc2c(c1)nc(-c1cccnc1)n2C1CC1`: the pIC50 is under 6.00 in [1] and under 5.00 in data set [2].
For the compound `COc1c(C)cncc1-c1nc2cc(F)c(F)cc2n1C1CC1`, the pIC50 in data set [1] is 9.22; in data set [2], 6.36. In addition, in [3], the Ratio IC50 was 709.
In the case of `N#Cc1cc2c(cc1F)nc(-c1cncc(F)c1)n2C1CC1`, the pIC50 in data set [1] was 9.00; in [2], 6.65. Besides, the Ratio IC50 in data set [3] came out at 225.
Consider `Fc1cc2nc(-c3cccnc3)n(C3CC3)c2cc1F`, for which the pIC50 in data set [1] was 8.68; in data set [2], 6.43. For the same compound, the Ratio IC50 in data set [3] was 176. In data set [4], this compound had a fraction unbound at 4 h of 0.15. In addition, the CLint scaled in data set [5] is under 20 mL/min/kg. The same compound had a bioavailability in data set [6] of 92%. Moreover, in [7], the AUC/dose came to 1.32 µM·kg·h/mg. In [8], this compound yielded a clearance of 43 mL/min/kg. Also, the inhibition result in [9] was “Active”. Further, in data set [10], the “inhibition (INH)” value is on record as “Not Active”.
Regarding `N#Cc1ccc2c(c1)nc(-c1cccnc1)n2C1CC1`, the figures for the pIC50 in [1] and in data set [2] were 5.75 and under 5.00, respectively. Also, in data set [3], the Ratio IC50 was over 6.
Take `Cc1cncc(-c2nc3cc(F)c(F)cc3n2C2CC2)c1C`: the results for the pIC50 in data set [1] and in [2] were 9.70 and 7.75, respectively. Also, the Ratio IC50 in [3] is 74.
In the same order, the values of `Clc1ccc2nc(-c3cccnc3)n(C3CC3)c2c1` are 8.66, 6.32 and 215.
In the case of `Fc1ccc2c(c1)nc(-c1cccnc1)n2C1CC1`, the Ratio IC50 in [3] was determined as 142.
As to `Fc1ccc2nc(-c3cccnc3)n(C3CC3)c2c1`, the pIC50 is 8.40 in data set [1] and 6.40 in [2]. The Ratio IC50 in data set [3] came out at 100. In data set [4], the fraction unbound at 4 h was found to be 0.15. In addition, in data set [5], the CLint scaled came to 28 mL/min/kg. This compound yielded a bioavailability in [6] of 77%. Besides, the AUC/dose in data set [7] stood at 1.82 µM·kg·h/mg. The compound also displayed a clearance in data set [8] of 28 mL/min/kg.
In the case of `CCn1c(-c2cccnc2)nc2ccc(F)cc21`, the figures for the negative logarithm of the IC50 (pIC50) in data set [1] and in [2] were 7.46 and 5.68, respectively. Further, in data set [3], the Ratio IC50 worked out at 60.
For `Fc1cccc2nc(-c3cccnc3)n(C3CC3)c12`, the pIC50 in data set [1] is 6.97; in data set [2], under 5.00. Further, in data set [3], the Ratio IC50 was over 93.
Take `CC1(n2c(-c3cccnc3)nc3ccc(F)cc32)CC1`: the negative logarithm of the IC50 (pIC50) in [1] was 7.80; in data set [2] it was 5.54. Moreover, in data set [3], the Ratio IC50 is 179. For the same compound, in data set [4], the fraction unbound at 4 h is 0.19. The CLint scaled in data set [5] is 82 mL/min/kg. Also, the bioavailability in [6] turned out to be 32%. The AUC/dose in data set [7] was 0.2 µM·kg·h/mg. Also, in data set [8], the clearance amounted to 131 mL/min/kg.
For `COc1cncc(-c2nc3cc(F)c(F)cc3n2C2CC2)c1`, the figures for the pIC50 in [1] and in data set [2] were 9.40 and 6.60, respectively. Also, in data set [3], the Ratio IC50 was found to be 606.
On the same counts, the results for `Fc1cc2nc(-c3cnccc3C(F)(F)F)n(C3CC3)c2cc1F` are 8.09, 6.10 and 98.
In data set [1], `N#Cc1ccc2nc(-c3cccnc3)n(C3CC3)c2c1` showed a pIC50 of 8.92. For the same compound, the Ratio IC50 in data set [3] worked out at 309.
